# Measured values gathered from unrelated publications.
# Compare with care: the assays were run in different laboratories.
# Target: Serine/threonine-protein kinase Nek9 (NEK9, Homo sapiens, UniProt Q8TD19)
# Residues used in one study (Q8TD19 1-979): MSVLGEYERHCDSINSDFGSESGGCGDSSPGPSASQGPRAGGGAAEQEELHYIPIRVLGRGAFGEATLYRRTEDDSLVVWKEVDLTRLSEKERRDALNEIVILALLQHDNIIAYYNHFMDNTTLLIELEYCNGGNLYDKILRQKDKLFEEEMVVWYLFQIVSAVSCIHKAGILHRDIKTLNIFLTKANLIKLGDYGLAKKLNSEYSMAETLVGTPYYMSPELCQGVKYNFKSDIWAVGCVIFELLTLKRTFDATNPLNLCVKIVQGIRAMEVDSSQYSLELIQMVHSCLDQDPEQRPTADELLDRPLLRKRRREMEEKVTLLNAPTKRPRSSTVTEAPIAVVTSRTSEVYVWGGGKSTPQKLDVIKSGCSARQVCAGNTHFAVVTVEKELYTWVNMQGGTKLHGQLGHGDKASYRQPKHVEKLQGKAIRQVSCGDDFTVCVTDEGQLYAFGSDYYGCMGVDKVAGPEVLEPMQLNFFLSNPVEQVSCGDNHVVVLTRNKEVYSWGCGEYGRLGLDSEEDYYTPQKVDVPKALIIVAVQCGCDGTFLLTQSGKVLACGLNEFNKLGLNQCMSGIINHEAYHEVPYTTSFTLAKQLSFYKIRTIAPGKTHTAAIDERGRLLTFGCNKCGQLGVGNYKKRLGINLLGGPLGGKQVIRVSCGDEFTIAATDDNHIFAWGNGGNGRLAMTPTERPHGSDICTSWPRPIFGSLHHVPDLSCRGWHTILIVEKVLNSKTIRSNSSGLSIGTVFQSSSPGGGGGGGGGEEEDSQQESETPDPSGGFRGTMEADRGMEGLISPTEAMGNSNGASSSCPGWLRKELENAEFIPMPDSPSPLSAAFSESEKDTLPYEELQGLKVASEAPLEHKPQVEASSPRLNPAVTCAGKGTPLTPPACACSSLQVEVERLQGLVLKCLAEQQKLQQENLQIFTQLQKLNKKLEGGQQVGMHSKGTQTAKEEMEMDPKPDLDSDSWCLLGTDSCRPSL
Structure (SMILES),observed,mode,method,concentration,measurement,value
CS(=O)(=O)c1cc(C2(NC(=O)c3cncc4c3cnn4-c3ccc(F)cc3)CC2)ccn1,cell-free assay,,competition with immobilised ligand,1 µM,remaining binding,100%
N[C@H]1CCN(c2nccc(-c3cnn4ncccc34)n2)C1,binding,,,1 µM,remaining binding,100%
CNC(=O)c1cc(Oc2ccc(NC(=O)Nc3ccc(Cl)c(C(F)(F)F)c3)cc2)ccn1,cell-free assay,,,0.5 µM,remaining signal,95.4%
CCCS(=O)(=O)Nc1ccc(F)c(C(=O)c2c[nH]c3ncc(-c4ccc(Cl)cc4)cc23)c1F,enzyme activity,inhibitor,,1 µM,inhibition,< 10%
Oc1cccc(-c2nc(N3CCOCC3)c3oc4ncccc4c3n2)c1,cell-free assay,,,0.5 µM,remaining signal,99.3%
O=C(O)[C@@H]1[C@@H](Cn2nnc3ccccc3c2=O)CC[C@H]1C(=O)c1ccc(OCCC2CCOCC2)cc1,cell-free assay,,competition with immobilised ligand,1 µM,remaining binding,100%
COc1cc2ncnc(Nc3ccc(Oc4ccccc4)cc3C)c2cc1OC,enzyme activity,inhibitor,,1 µM,inhibition,-2%
COc1cc(Cl)c(C(=O)N[C@@H](CN[C@H]2CC[C@@H](N)CC2)Cc2ccc(C#N)cc2)cc1-c1ccc(CN[C@H](C)c2ccc(C)cc2)o1,enzyme activity,inhibitor,,1 µM,remaining activity,127%
Clc1ccc(Nc2nnc(Cc3ccncc3)c3ccccc23)cc1,cell-free assay,,,0.5 µM,remaining signal,98.4%
CC/C(=N\NC(=O)NCc1cccc(O)c1)c1ccc(O)c(C)c1O,enzyme activity,inhibitor,,0.1 µM,inhibition,-2.8%
CC(C)(C)c1nc2c(s1)c1nc(N)ncc1c1ccc(NS(=O)(=O)c3c(F)cccc3F)c(F)c12,enzyme activity,inhibitor,radiometric,1 µM,remaining activity,96%
O=c1nc(-c2ccccn2)sc2ccccc12,binding,,competition with immobilised ligand,1 µM,remaining binding,96%
CCOc1cc(-c2nncn2C)ccc1Nc1ncc2cc(C)nc(NCC(C)(C)C)c2n1,enzyme activity,inhibitor,FRET,1 µM,inhibition,< 15%
Cc1nc(N2CC[C@@H](O)C2)ncc1-c1cc(C(F)(F)F)cc2[nH]ncc12,binding,,competition with immobilised ligand,1 µM,remaining binding,96%
Cc1cc(NC(=O)c2cccc3cc(-c4cccc5[nH]nc(N)c45)ccc23)ccc1F,enzyme activity,inhibitor,,0.1 µM,activity vs control,126%
Nc1c(C(=O)NCc2ccc(C(=O)NCCCC3CCCCC3)cc2)cnn1-c1ccccc1,cell-free assay,,competition with immobilised ligand,0.1 µM,remaining binding,100%
COc1cc(Nc2c(C#N)cnc3cc(OCCCN4CCN(C)CC4)c(OC)cc23)c(Cl)cc1Cl,cell-free assay,,,0.5 µM,remaining signal,94%
